Measured values taken from ChEMBL document CHEMBL2176910, “Identification of small molecule inhibitors of amyloid β-induced neuronal apoptosis acting through the imidazoline I(2) receptor” (J Med Chem, 2012).
Activity calls are given as the source filed them. The rule behind the calls is not given here.

What was measured:
[1] = biological target: T1, 5-hydroxytryptamine receptor 1A (Homo sapiens) (UniProt P08908); test: Inhibition of radioligand binding to 5HT1A at 10 uM
T1 sequence (whole entry): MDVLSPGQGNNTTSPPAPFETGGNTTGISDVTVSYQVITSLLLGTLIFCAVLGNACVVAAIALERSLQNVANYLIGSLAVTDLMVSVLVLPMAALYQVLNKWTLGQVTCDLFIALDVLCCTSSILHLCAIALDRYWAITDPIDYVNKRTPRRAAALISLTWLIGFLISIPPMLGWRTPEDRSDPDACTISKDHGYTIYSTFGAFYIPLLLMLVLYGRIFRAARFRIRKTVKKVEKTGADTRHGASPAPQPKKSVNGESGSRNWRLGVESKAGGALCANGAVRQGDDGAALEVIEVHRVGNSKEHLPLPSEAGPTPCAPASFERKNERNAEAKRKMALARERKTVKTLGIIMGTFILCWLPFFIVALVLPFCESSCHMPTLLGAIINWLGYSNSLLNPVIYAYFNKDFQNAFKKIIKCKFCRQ
How it was run: (§1)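 Part of an in vitro radioligand binding panel. Each target was tested against a potent standard radioligand for that site. The read-out was percent inhibition of specific binding, reported as an average value.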

[2] = biological target: Delta-type opioid receptor (Homo sapiens) (UniProt P41143); test: Inhibition of radioligand binding to DOP receptor at 10 uM; how it was run: as §1
Chain of Delta-type opioid receptor (Homo sapiens) (P41143 whole entry): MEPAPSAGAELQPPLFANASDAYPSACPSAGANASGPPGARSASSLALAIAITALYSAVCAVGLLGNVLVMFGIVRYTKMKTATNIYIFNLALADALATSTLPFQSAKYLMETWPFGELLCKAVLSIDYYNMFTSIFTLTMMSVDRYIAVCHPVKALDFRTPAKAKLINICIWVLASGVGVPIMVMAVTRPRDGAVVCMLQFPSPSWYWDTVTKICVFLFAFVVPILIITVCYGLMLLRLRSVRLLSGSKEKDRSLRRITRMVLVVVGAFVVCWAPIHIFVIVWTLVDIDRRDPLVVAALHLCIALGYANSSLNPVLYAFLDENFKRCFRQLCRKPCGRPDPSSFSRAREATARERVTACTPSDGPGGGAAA

[3] = biological target: Muscarinic acetylcholine receptor M3 (Homo sapiens) (UniProt P20309); test: Inhibition of radioligand binding to muscarinic M3 receptor at 10 uM; how it was run: as §1
Chain of Muscarinic acetylcholine receptor M3 (Homo sapiens) (P20309 whole entry, looked up, the tested form may be a part): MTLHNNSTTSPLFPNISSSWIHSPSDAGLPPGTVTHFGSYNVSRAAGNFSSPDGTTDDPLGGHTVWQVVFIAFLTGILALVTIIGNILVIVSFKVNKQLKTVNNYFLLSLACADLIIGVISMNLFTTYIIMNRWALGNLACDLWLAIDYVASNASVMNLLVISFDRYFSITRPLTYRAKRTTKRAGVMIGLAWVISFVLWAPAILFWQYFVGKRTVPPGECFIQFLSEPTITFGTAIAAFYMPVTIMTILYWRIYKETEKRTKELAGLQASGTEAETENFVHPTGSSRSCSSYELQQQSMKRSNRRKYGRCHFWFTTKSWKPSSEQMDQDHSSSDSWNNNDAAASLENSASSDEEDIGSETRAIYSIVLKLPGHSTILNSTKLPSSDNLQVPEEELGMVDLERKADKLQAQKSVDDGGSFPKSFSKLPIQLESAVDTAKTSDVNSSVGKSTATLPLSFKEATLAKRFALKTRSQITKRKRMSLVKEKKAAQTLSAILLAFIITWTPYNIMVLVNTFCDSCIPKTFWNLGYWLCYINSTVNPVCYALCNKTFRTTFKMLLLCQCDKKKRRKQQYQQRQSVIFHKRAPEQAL

Hippocampal neuron [4] = test: Neuroprotective activity against Abeta-induced neuronal apoptosis in mouse hippocampal neurons assessed as reduction in DNA fragmentation at 30 uM pre-incubated for 4 hrs before Abeta challenge for 72 hrs by immunofluorescence microscopy; assay type: functional, tissue-based; conditions: Hippocampus
How it was run: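 Primary mouse hippocampal neurons were exposed to Aβ (20 μM, 72 h) alone or with compound. Double immunofluorescence microscopy was then run for DNA fragmentation (TUNEL, green) and total neuronal nuclei (NeuN, red), with merged images. DNase-treated cells served as positive control.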

[5] = Inhibition of radioligand binding to Sigma receptor at 10 uM
[6] = Inhibition of radioligand binding to alpha2 adrenergic receptor at 10 uM; how it was run: as §1
Nischarin = Nischarin (Homo sapiens, UniProt Q9Y2I1); test: Inhibition of radioligand binding to imidazole receptor 1 at 10 uM
Chain of Nischarin (Q9Y2I1 whole entry): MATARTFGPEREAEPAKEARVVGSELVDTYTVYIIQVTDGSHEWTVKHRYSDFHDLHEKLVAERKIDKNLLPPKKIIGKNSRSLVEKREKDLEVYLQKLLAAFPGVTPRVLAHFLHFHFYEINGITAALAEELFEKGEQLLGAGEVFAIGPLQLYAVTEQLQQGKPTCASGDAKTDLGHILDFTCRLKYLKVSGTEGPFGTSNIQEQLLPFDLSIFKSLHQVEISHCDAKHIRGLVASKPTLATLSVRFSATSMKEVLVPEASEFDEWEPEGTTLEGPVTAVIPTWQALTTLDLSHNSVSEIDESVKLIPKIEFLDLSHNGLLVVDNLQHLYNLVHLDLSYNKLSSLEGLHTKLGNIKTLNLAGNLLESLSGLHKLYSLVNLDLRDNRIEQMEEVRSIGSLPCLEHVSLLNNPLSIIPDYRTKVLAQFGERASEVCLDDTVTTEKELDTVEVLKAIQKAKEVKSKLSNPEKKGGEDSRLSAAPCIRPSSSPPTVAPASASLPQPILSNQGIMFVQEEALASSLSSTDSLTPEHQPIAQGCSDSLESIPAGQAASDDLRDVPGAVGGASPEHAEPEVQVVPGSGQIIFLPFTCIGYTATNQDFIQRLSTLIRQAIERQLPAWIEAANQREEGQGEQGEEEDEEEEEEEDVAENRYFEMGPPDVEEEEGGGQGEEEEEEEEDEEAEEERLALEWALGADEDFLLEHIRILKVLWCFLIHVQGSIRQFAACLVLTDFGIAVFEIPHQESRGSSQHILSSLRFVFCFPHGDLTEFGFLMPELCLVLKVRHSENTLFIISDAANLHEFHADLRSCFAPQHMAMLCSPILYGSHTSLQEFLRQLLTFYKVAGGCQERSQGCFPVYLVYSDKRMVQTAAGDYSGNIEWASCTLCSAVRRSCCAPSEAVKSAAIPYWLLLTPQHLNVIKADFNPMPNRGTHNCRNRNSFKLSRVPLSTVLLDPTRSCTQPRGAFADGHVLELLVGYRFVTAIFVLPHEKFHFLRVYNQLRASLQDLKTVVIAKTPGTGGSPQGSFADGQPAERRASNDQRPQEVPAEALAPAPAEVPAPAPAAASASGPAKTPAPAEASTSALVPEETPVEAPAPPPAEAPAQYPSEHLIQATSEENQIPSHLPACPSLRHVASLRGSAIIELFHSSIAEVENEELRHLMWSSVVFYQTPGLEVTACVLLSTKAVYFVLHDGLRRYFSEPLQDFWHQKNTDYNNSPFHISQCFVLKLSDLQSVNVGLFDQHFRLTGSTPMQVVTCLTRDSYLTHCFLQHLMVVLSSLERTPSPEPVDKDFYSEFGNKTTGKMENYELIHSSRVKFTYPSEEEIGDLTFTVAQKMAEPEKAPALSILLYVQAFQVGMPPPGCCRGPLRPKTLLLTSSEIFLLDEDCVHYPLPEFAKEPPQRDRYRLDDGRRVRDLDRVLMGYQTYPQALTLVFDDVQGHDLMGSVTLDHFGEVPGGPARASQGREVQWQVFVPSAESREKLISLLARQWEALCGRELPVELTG

[7] = biological target: Melanocortin receptor 4 (Homo sapiens) (UniProt P32245); test: Inhibition of radioligand binding to MC4R at 10 uM
Chain of Melanocortin receptor 4 (Homo sapiens) (P32245 whole entry): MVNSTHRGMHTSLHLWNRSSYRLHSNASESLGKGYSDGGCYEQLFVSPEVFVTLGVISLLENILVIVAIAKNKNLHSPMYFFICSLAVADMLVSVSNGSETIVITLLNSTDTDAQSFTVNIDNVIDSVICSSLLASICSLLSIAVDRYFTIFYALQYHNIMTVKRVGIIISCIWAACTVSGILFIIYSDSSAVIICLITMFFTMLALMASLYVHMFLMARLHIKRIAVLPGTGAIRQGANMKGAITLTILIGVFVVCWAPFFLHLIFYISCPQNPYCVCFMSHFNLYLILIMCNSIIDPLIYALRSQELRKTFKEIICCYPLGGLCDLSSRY

[8] = biological target: D(2) dopamine receptor (Homo sapiens) (UniProt P14416); test: Inhibition of radioligand binding to D2L receptor at 10 uM; how it was run: as §1
Chain of D(2) dopamine receptor (Homo sapiens) (P14416 whole entry): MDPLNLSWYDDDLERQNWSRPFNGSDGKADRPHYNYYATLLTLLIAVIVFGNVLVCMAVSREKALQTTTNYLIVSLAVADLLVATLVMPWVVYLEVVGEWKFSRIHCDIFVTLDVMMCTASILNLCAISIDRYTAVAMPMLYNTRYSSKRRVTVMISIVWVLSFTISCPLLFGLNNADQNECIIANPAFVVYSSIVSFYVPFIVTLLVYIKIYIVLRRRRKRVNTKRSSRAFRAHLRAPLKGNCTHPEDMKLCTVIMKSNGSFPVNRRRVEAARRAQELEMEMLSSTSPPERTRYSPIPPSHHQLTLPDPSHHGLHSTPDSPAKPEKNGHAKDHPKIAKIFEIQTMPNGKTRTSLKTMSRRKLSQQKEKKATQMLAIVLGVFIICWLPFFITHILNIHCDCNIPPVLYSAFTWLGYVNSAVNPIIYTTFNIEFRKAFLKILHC

[9] = biological target: 5-hydroxytryptamine receptor 2A (Homo sapiens) (UniProt P28223); test: Inhibition of radioligand binding to 5HT2A at 10 uM; how it was run: as §1
Chain of 5-hydroxytryptamine receptor 2A (Homo sapiens) (P28223 whole entry): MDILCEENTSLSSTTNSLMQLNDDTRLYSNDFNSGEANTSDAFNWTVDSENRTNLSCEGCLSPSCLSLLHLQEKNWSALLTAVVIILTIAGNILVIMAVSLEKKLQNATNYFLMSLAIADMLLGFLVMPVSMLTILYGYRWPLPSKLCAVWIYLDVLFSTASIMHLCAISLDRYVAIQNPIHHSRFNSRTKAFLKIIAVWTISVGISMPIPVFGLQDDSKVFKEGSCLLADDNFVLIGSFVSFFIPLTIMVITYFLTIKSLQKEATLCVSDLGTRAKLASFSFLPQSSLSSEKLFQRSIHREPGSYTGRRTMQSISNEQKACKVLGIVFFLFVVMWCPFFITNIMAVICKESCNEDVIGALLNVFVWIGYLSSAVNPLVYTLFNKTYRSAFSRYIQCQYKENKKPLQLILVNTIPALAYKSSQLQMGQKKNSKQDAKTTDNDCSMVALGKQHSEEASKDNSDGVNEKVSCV

[10] = biological target: T2, MAO-B (amine oxidase [flavin-containing] B) (Homo sapiens, UniProt P27338); test: Inhibition of MAOB at 10 uM
T2 sequence (P27338 whole entry): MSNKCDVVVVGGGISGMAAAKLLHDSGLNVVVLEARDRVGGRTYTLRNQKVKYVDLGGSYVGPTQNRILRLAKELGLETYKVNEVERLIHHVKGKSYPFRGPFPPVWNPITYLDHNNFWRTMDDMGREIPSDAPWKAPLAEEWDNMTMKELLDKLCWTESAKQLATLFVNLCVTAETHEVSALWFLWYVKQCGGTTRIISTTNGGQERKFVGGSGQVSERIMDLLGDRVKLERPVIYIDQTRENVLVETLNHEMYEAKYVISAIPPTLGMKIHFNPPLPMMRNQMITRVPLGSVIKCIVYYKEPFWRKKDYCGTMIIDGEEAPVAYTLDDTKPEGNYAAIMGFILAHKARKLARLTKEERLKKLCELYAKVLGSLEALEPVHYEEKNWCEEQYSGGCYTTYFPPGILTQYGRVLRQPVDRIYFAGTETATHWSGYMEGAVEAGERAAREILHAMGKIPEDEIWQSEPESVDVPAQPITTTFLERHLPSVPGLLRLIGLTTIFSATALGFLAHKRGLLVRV
How it was run: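 Radioligand binding panel. Values are average percentages of inhibition of specific binding, measured against potent standard ligands for each target.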

[11] = biological target: Acetylcholinesterase (Homo sapiens) (UniProt P22303); test: Inhibition of AChE at 10 uM; how it was run: as §1
Chain of Acetylcholinesterase (Homo sapiens) (P22303 whole entry): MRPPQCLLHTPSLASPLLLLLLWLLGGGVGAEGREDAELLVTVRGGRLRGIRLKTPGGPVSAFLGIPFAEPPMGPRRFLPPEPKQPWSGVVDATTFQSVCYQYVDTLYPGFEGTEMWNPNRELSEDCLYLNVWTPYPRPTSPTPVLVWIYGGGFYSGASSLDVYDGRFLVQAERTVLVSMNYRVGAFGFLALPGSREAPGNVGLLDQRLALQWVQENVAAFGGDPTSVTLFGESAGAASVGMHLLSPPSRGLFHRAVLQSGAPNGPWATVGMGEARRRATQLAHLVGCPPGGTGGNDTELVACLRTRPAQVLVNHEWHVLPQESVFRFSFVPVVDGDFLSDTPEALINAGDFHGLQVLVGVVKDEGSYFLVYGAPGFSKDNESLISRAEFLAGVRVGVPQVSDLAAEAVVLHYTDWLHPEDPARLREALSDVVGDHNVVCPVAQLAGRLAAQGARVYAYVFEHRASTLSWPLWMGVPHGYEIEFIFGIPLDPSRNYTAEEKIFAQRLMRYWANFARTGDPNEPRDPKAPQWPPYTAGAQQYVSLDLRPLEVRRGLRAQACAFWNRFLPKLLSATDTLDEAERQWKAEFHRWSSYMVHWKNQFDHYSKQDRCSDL

[12] = biological target: T3, 5-hydroxytryptamine receptor 2C (Homo sapiens) (UniProt P28335); test: Inhibition of radioligand binding to 5HT2C at 10 uM; how it was run: as §1
T3 sequence (whole entry): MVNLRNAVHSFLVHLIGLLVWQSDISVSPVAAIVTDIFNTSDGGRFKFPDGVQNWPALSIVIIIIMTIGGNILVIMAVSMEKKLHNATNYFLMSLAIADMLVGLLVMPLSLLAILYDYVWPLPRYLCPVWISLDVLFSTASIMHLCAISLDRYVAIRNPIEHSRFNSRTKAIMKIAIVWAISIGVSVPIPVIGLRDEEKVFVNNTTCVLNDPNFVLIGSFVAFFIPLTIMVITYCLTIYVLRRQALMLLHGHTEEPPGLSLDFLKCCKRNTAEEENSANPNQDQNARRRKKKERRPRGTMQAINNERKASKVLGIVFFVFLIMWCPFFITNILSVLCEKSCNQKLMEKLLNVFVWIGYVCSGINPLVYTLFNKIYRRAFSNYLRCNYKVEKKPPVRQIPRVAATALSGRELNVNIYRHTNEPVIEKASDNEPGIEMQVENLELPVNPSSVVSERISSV

[13] = biological target: Mu-type opioid receptor (Homo sapiens) (UniProt P35372); test: Inhibition of radioligand binding to MOP receptor at 10 uM; how it was run: as §1
Chain of Mu-type opioid receptor (Homo sapiens) (P35372 whole entry): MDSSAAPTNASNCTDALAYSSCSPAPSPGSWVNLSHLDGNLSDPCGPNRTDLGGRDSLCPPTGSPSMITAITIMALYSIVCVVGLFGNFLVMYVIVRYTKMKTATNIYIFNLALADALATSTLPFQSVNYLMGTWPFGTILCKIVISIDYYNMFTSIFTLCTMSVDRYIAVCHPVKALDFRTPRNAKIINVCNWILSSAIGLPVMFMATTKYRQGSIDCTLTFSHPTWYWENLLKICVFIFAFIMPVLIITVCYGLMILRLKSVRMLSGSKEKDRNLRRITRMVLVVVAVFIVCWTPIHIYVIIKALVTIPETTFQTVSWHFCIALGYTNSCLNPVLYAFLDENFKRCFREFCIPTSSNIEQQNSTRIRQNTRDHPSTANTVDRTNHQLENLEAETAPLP

Hippocampal neuron [14] = test: Neuroprotective activity in mouse hippocampal neurons assessed as Abeta-induced neuronal apoptosis at 30 uM pre-incubated for 4 hrs before Abeta challenge for 72 hrs by TUNEL assay (reference value: 100%); assay type: functional; conditions: Hippocampus
How it was run: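 Aggregated Aβ (20 μM, 72 h) was applied to primary mouse hippocampal neurons with or without compound at 30 μM. Apoptosis was scored by TUNEL as the percentage of positive nuclei among total nuclei, referred to Aβ alone (100%). Medium-only cells were the negative control and DNase the positive control. n = 4, mean ± SEM, two-tailed Student's test.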

## NCC12CCC3CC(CC3C1)C2 (stereo not given)
[1]
  inhibition: < 20%
[2]
  inhibition: < 20%
[3]
  inhibition: < 20%
Hippocampal neuron [4]
  Activity: Active
[5]
  inhibition: 39%
[6]
  inhibition: < 20%
Nischarin
  inhibition: < 20%
[7]
  inhibition: < 20%
[8]
  inhibition: < 20%
[9]
  inhibition: < 20%
[10]
  inhibition at 10 µM: < 20%
[11]
  inhibition: < 20%
[12]
  inhibition: < 20%
[13]
  inhibition: < 20%
Hippocampal neuron [14]
  Activity: Active

## CN(C)C(CN)c1ccccc1Cl (stereo not given)
[1]
  inhibition: < 20%
[2]
  inhibition: < 20%
[3]
  inhibition: < 20%
Hippocampal neuron [4]
  Activity: Active
[5]
  inhibition: < 20%
[6]
  inhibition: < 20%
Nischarin
  inhibition: < 20%
[7]
  inhibition: < 20%
[8]
  inhibition: < 20%
[9]
  inhibition: < 20%
[10]
  inhibition at 10 µM: < 20%
[11]
  inhibition: < 20%
[12]
  inhibition: < 20%
[13]
  inhibition: < 20%
Hippocampal neuron [14]
  Activity: Active

## CN1CCNC(c2ccccc2)C1 (stereo not given)
[1]
  inhibition: < 20%
[2]
  inhibition: < 20%
[3]
  inhibition: < 20%
Hippocampal neuron [4]
  Activity: Active
[5]
  inhibition: < 20%
[6]
  inhibition: < 20%
Nischarin
  inhibition: 36%
[7]
  inhibition: < 20%
[8]
  inhibition: < 20%
[9]
  inhibition: < 20%
[10]
  inhibition at 10 µM: < 20%
[11]
  inhibition: < 20%
[12]
  inhibition: < 20%
[13]
  inhibition: < 20%
Hippocampal neuron [14]
  Activity: Active
